# High-throughput results deposited in PubChem by Johns Hopkins Ion Channel Center.
# Rows were chosen to be rich in hits. Some 3.7% of all compounds tested hit in one or more screens of this group.
# KCNQ1 pot = human KCNQ1 channel potentiation or activation; CHO-K1 KCNQ1, thallium flux FluxOR fluorescence; stronger effect = higher value; B-score at 10 µM; 310,000 tested, 0.35% active; AID 2648;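 active = fluorescence ratio B-score, a plate-corrected score, at least three library SD, with initial intensity B-score within 5 SD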
#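 System: CHO-K1 cells stably expressing KCNQ1 / Medium: assay buffer for compound exposure, DMSO matched across wells / Reagent: thallium- and potassium-containing depolarizing buffer / Compound: one concentration, matched DMSO / Incubation: 20 min compound pretreatment at room temperature / Measured by: kinetic FluxOR fluorescence, 10 s baseline plus 110 s post-stimulus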
# KCNK3 block = human KCNK3 channel inhibition, primary screen. B-score at 10 µM. AID 602410. O14649. 340,000 tested, 0.84% active. CHO-KCNK3 thallium flux, FluxOR fluorescence; stronger effect = lower value;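 active = B-score under library mean minus 4 SD, starting fluorescence ratio at most library mean plus 5 SD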;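 also: more negative B-score means stronger inhibition of thallium flux through KCNK3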
# Target sequence (O14649 whole entry, looked up): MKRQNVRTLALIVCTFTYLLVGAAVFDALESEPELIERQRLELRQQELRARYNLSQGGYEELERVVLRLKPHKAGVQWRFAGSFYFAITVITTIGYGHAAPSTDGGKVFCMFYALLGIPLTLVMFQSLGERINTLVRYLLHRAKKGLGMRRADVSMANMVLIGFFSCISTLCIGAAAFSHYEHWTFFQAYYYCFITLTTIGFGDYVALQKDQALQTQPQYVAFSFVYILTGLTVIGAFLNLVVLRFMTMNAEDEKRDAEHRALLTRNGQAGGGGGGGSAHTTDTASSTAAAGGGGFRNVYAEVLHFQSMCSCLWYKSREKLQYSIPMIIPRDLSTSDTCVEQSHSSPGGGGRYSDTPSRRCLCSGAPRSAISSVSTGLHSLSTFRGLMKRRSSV
# KCNQ1 inh = blocks the human KCNQ1 potassium channel; P51787; CHO-K1 KCNQ1, FluxOR thallium flux fluorescence; stronger effect = higher value; B-score at 10 µM; 310,000 tested, 1.3% active; AID 2642;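 active = compounds whose thallium flux B-score, printed positive for inhibition, exceeds three library SD while starting fluorescence stays within three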;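 also: channel opened by potassium depolarization with thallium stimulus after 20 min compound exposure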
# KCNK9 block = inhibitors of human KCNK9 two-pore domain potassium channel. B-score at 10 µM. Q9NPC2. HEK293 KCNK9, FluxOR thallium flux fluorescence; stronger effect = lower value. 310,000 tested, 1.2% active;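 active = ratio B-score over 3 SD below the library mean, with starting fluorescence within 5 SD of its mean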;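 also: negative B-score means less thallium flux so channel inhibition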
# Kir21 inh = blocks the mouse Kir2.1 inward-rectifier potassium channel. B-score at 10 µM. 310,000 tested, 0.85% active. P35561. HEK293-Kir2.1, FluxOR thallium flux fluorescence; stronger effect = lower value;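 active = fluorescence ratio B-score at or below minus 3 SD of library scores, with starting-brightness B-score within 2 SD, cut at about -4.2 in these data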;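 also: channel flux triggered by added potassium and thallium sulfate stimulus; B-score of peak minus minimum fluorescence over baseline after thallium stimulus; more negative B-score means stronger Kir2.1 block with less thallium influx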
# Target sequence (P35561 whole entry, looked up): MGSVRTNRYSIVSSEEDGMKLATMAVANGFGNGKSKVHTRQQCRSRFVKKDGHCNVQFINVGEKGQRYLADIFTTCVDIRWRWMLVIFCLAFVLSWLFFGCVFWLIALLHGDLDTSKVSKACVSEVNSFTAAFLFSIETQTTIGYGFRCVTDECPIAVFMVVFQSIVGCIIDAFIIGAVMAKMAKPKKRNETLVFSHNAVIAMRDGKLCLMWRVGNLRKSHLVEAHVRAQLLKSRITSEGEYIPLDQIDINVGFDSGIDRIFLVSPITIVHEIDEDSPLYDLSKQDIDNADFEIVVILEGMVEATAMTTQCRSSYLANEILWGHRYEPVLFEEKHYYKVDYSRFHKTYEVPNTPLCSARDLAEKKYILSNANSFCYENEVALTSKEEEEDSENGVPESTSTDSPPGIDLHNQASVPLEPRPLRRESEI
# hERG protect = compounds protecting human hERG from proarrhythmic drug block; Q12809; CHO-hERG, FluxOR thallium flux, dofetilide IC70 present; activation (rescue from dofetilide block), less the hit threshold, % at 10 µM; 310,000 tested, 0.51% active; AID 1511;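 active = activation above the mean of controls blocked by dofetilide plus 5 SD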;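 also: thallium influx through hERG after potassium depolarization seen as dye fluorescence rise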
# KCNQ1 inh valid = confirmation of human KCNQ1 potassium channel inhibitors; 1,600 tested, 93% active; KCNQ1 cell line, FluxOR thallium flux fluorescence; shares compounds with KCNQ1 inh; inhibition, % at 10 µM;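 active = primary screen active, with duplicate mean exceeding buffer control mean plus 3 SD of buffer wells, cut at about 28% in these data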;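 also: 0% = buffer control ratio and 100% = XE991 inhibitor control ratio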
# CHO Tl flux = counter-screen for KCNQ1 inhibitors: effect in parental CHO cells; shares compounds with KCNQ1 inh; parental CHO-K1, FluxOR thallium flux fluorescence ratio; stronger effect = lower value; zero means no signal rise above baseline; fluorescence ratio (Tl flux) at 10 µM; 1,600 tested, 21% active; AID 588366;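 active = mean of duplicate thallium-flux fluorescence ratios in parental host cells more than 5 SD below the buffer control mean, cut at about 0.38 in these data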;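 also: ratio is peak minus minimum fluorescence divided by baseline fluorescence; actives read low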
# KCNQ1 ephys val = confirmation of human KCNQ1 potassium channel inhibitors by electrophysiology; shares compounds with KCNQ1 inh; KCNQ1-CHO cells, automated patch clamp current; calls only at 10 µM; 490 tested, 20% active;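 active = KCNQ1 current drop exceeding 3 SD of negative control wells, seen in both duplicate runs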;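 also: steady state current during a 2 s step from -80 to +40 mV; negative values mean current inhibition and positive values mean potentiation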
# KCNQ2 spec = selectivity of KCNQ1 inhibitors: inhibition of rat KCNQ2 channel; shares compounds with KCNQ1 inh; 1,600 tested, 71% active; inhibition, % at 10 µM; KCNQ2 cells, FluxOR thallium flux fluorescence;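 active = mean percent inhibition of the KCNQ2 thallium signal more than 5 SD above the buffer-only control wells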;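 also: KCNQ2 expressed in CHO cells; 0% = buffer control wells and 100% = XE-991 inhibitor control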
# KCNQ1 KCNE1 spec = selectivity of KCNQ1 inhibitors: inhibition of human KCNQ1/KCNE1 channel; KCNQ1/KCNE1 cells, FluxOR thallium flux fluorescence; AID 652147; shares compounds with KCNQ1 inh; inhibition, % at 10 µM; 1,600 tested, 77% active;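 active = mean percent inhibition of duplicate wells above the buffer-only control mean plus 3 SD of those controls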;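 also: 0% = buffer only wells and 100% = XE-991 inhibitor control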
# KCNK9 block conf = human KCNK9 inhibitor confirmation; shares compounds with KCNK9 block; HEK293 KCNK9 cells, FluxOR thallium flux fluorescence; inhibition, % at 10 µM; 4,900 tested, 43% active;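 active = thallium signal inhibited by more than 5 SD of the compound-free buffer control wells, on both duplicate plates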;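 also: 0% = assay buffer control wells without compound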
# Kir21 sel = selectivity of KCNK9 modulators against mouse Kir2.1 | shares compounds with KCNK9 block | 4,900 tested, 4% active | inhibition, % at 10 µM | Kir2.1 cells, FluxOR thallium flux fluorescence;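 active = thallium signal drop more than 5 SD beyond the mean of the no-compound control wells, seen in both duplicate plates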;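 also: signal is fluorescence rise after thallium addition divided by baseline fluorescence; plate controls were assay buffer only for no effect and full block by chlorpromazine control for full effect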
# KCNK9 uninduced = second counter-screen for KCNK9 modulators: effect in non-induced cells; shares compounds with KCNK9 block; non-induced KCNK9-HEK293, FluxOR thallium flux; inhibition, % at 10 µM; 4,900 tested, 40% active; AID 492997;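 active = thallium signal drop beyond 5 SD of the untreated control mean, on both duplicate plates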;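 also: plate controls were buffer only IC0 wells for no effect and SID17386958 at its maximal inhibitory level for full effect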
# KCNK3 inh conf = confirmation of human KCNK3 two-pore domain potassium channel inhibitors; shares compounds with KCNK3 block; CHO-KCNK3 thallium flux, FluxOR fluorescence; 0% buffer, 100% carvedilol maximal block; ratio percent of control, % at 10 µM; 2,400 tested, 99% active; AID 651638;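 active = ratio percent of control, averaged over triplicates, above buffer control mean plus 5 SD, cut at about 64% in these data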;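 also: ratio is the fluorescence rise from min to max over baseline after thallium stimulus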
# KCNK3 uninduced = activity in cells without induced KCNK3 expression; shares compounds with KCNK3 block; non-induced KCNK3 parental cells, FluxOR thallium flux; stronger effect = lower value; thallium flux ratio (lower = more inhibition) at 10 µM; 2,400 tested, 40% active;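 active = thallium flux ratio, averaged over three wells, more than 5 SD below the buffer control mean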;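 also: host cells are CHO cells without KCNK3 induction; ratio is peak minus trough fluorescence over baseline then normalized to buffer controls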
# * hit, by the source's call; i = inactive; x = no result given; + = active, no number.
SMILES,KCNQ1 pot,KCNK3 block,KCNQ1 inh,KCNK9 block,Kir21 inh,hERG protect,KCNK9 block conf,Kir21 sel,KCNK9 uninduced,others
N#Cc1ccc(NC(=O)CCNC(=O)c2ccco2)cc1Cl,i,-10*,i,i,-0.98,-10,x,x,x,KCNK3 inh conf=95*;KCNK3 uninduced=0.15*
CC#CP(=O)(OCC)C(O)(c1ccccc1)C(F)(F)F (stereo unspecified),i,i,i,i,-1.3,-9,x,x,x,
CCOc1ccccc1CNCCc1ccc2c(c1)OCO2,i,i,i,i,-3.1,-8,x,x,x,
CCOc1ccc(-c2cc(C)[n+](CCO)c(-c3ccc(OCC)cc3)c2)cc1,i,i,i,i,0.68,-4,x,x,x,
FC(F)(F)c1ccc2c(c1)N(CCCN1CCN(CCCl)CC1)c1ccccc1S2,i,i,i,i,-0.52,-14,i,i,i,
Cc1nn(Cc2ccccc2Cl)c(Cl)c1C(=O)OCC(=O)NC(=O)NC1CCCCC1,i,i,i,i,0.91,-8,i,i,i,
COc1cc(C)cc(CN2CC=C(c3ccccc3)CC2)c1O,i,i,i,i,-3,-17,x,x,x,
O=C1CNC(c2ccccc2Cl)c2cc(Br)ccc2N1 (stereo unspecified),i,i,i,i,0.75,-7,x,x,x,
CCCCN(Cc1ccccc1)C1CCN(CCc2ccccc2)CC1,i,i,i,i,-0.39,-8,i,i,i,
CC(NC(=O)N1CC1(C)C)c1ccccc1 (stereo unspecified),x,i,x,x,x,x,x,x,x,
CCCCNC(C)Cc1ccccc1 (stereo unspecified),x,i,x,x,x,x,x,x,x,
CCN(CC)C(=O)c1ccc(NC(=S)NC(=O)CCc2ccccc2)cc1,i,i,i,i,0.01,-18,x,x,x,
Nc1ccc2ccc3cccc[n+]3c2c1,i,i,24*,i,-23,-44,x,x,x,KCNQ1 inh valid=+;CHO Tl flux=0.0075*;KCNQ2 spec=i;KCNQ1 KCNE1 spec=i
O=C(c1cc(F)ccc1F)C1CCCN(Cc2cccc(Cl)c2)C1 (stereo unspecified),i,i,i,i,0.19,-10,i,i,i,
O=C(CNC(=O)c1ccccc1Cl)Nc1ccc(Br)cc1C(=O)c1ccccc1,i,i,i,i,0.07,-5,x,x,x,
O=C(CN1CC=C(c2ccccc2)CC1)NC(=O)NC1CCCCC1,i,i,i,i,-1.5,-9,i,i,i,
O=c1cccc2n1CC1CC2CN(Cc2c(F)cccc2Cl)C1 (stereo unspecified),i,i,i,i,-0.73,-6,x,x,x,
Oc1ccccc1CN(CCc1ccccc1)Cc1ccccc1,i,-8.9*,9*,-7.9*,-3.2,-9,x,x,x,KCNQ1 inh valid=108*;CHO Tl flux=0.39;KCNQ1 ephys val=i;KCNQ2 spec=97%*;KCNQ1 KCNE1 spec=130%*;KCNK3 inh conf=120*;KCNK3 uninduced=0.14*
COc1ccc(OCC(=O)N2CCCC(N3CCN(c4ccccc4C)CC3)C2)cc1 (stereo unspecified),i,i,i,i,-1.7,-13,i,i,i,
Oc1c(Cl)c(Cl)c(Cl)c(Cl)c1Cl,i,i,i,i,0.83,-14,i,i,i,
CP(=O)(Nc1ccccc1)C(Cl)(Cl)Cl (stereo unspecified),i,i,i,i,-0.52,-3,x,x,x,
O=C(c1ccc(Cl)cc1)C1CCCN(Cc2ccc3nonc3c2)C1 (stereo unspecified),i,-9.2*,i,-8.1*,-2,-13,58%*,i,i,KCNK3 inh conf=95*;KCNK3 uninduced=i
O=c1c(C=NCc2cccs2)c(O)n(C2CCCCC2)c(=O)n1C1CCCCC1,i,i,i,i,0.35,-7,i,i,i,
COCc1ccc(CN2CCCC(C(=O)c3sccc3C)C2)o1 (stereo unspecified),i,i,i,i,0.11,-7,i,i,i,
Cc1[nH]c2ccc(OC(F)(F)F)cc2c1CCNCc1cccc([N+](=O)[O-])c1,i,i,i,i,-2.1,-14,x,x,x,
CCOc1c(Cl)cc(CNCCc2c[nH]c3ccccc23)cc1OC,i,i,i,i,-1.7,-21,x,x,x,
COC(=O)C1=C(c2ccc3ccccc3c2)C[C@@H]2CC[C@H]1N2C(=O)NCCNC(C)=O,x,i,x,x,x,x,x,x,x,
CCN1CCC(NCC2CCCCC2)CC1,i,i,i,i,0.66,-8,x,x,x,
COc1ccccc1OCC(=O)N1CCCC(N2CCN(c3ccc(F)cc3)CC2)C1 (stereo unspecified),i,i,i,i,-1.8,-4,i,i,i,
Cc1c(C(=O)c2ccccc2)c2ccccc2n1C,i,i,i,i,-0.94,-12,x,x,x,
